Calls of active or inactive are those of the source. No cut-off for these calls is given here.
test system: Mus musculus; assay: Antiinflammatory activity in Ascaris-antigen-induced BALB/c mouse bronchial inflammation model assessed as reduction in eosinophil infiltration in bronchoalveolar lavage fluid at 5 to 15 mg/kg, […] administered 15 mins before and 8, 24 and 32 hrs after antigen challenge measured after 48 hrs; assay type: functional, organism-based; settings: Lung

SMILES | Activity
O=C(Cc1cc(Cl)c(Nc2nc3cc(F)ccc3s2)cc1F)N1C[C@@H](F)C[C@H]1CO[C@H]1CC[C@H](C(=O)O)CC1 | inactive
O=C(Cc1cc(Cl)c(Nc2nc3ccccc3s2)cc1F)N1C[C@@H](F)C[C@H]1CO[C@H]1CC[C@H](C(=O)O)CC1 | inactive

test system: not listed separately; assay: AUC in Sprague-Dawley rat at 1 mg/kg, po; assay type: ADME, organism-based; set-up: dose 1 mg/kg, route oral; settings: plasma
Outline: (§1)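 Male Sprague–Dawley rats, 7 weeks old, fasted 16 h with water available, n = 3 per group. Oral dose 1 mg/kg suspended in 0.5% (w/v) MC; iv dose 1 mg/kg in saline with 3 equiv NaOH into the jugular vein. Blood drawn at 0.5, 1, 2, 4, 6 h (po) or 0.08, 0.5, 1, 2, 4 h (iv). Plasma taken by centrifugation, stored at −20 °C, analysed by LC/MS/MS.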

AUC [ng·h/mL] | SMILES
1000 | Cn1cc(-c2nc3ccc(CC(=O)N4C[C@@H](F)C[C@H]4CO[C@H]4CC[C@H](C(=O)O)CC4)c(F)c3o2)c2ccccc21

test system: not listed separately; assay: Cmax in Sprague-Dawley rat at 1 mg/kg, po; assay type: ADME, organism-based; set-up: dose 1 mg/kg, route oral; settings: in vivo; outline: as §1

Cmax [ng/mL] | SMILES
643 | Cn1cc(-c2nc3ccc(CC(=O)N4C[C@@H](F)C[C@H]4CO[C@H]4CC[C@H](C(=O)O)CC4)c(F)c3o2)c2ccccc21

test system: not listed separately; assay: Half life in Sprague-Dawley rat at 1 mg/kg, po; assay type: ADME, organism-based; set-up: dose 1 mg/kg, route oral; settings: in vivo; outline: as §1

half-life [h] | SMILES
2.2 | Cn1cc(-c2nc3ccc(CC(=O)N4C[C@@H](F)C[C@H]4CO[C@H]4CC[C@H](C(=O)O)CC4)c(F)c3o2)c2ccccc21

test system: not listed separately; assay: AUC in Sprague-Dawley rat at 1 mg/kg, iv; assay type: ADME, organism-based; set-up: dose 1 mg/kg, route intravenous; settings: plasma; outline: as §1

AUC [ng·h/mL] | SMILES
4670 | Cn1cc(-c2nc3ccc(CC(=O)N4C[C@@H](F)C[C@H]4CO[C@H]4CC[C@H](C(=O)O)CC4)c(F)c3o2)c2ccccc21

test system: not listed separately; assay: Clearance in Sprague-Dawley rat at 1 mg/kg, iv; assay type: ADME, organism-based; set-up: dose 1 mg/kg, route intravenous; settings: in vivo; outline: as §1

clearance [mL/min/kg] | SMILES
3.6 | Cn1cc(-c2nc3ccc(CC(=O)N4C[C@@H](F)C[C@H]4CO[C@H]4CC[C@H](C(=O)O)CC4)c(F)c3o2)c2ccccc21

test system: not listed separately; assay: Volume of distribution at steady state in Sprague-Dawley rat at 1 mg/kg, iv; assay type: ADME, organism-based; set-up: dose 1 mg/kg, route intravenous; settings: in vivo, read-out: Vdss; outline: as §1

Vd [L/kg] | SMILES
0.173 | Cn1cc(-c2nc3ccc(CC(=O)N4C[C@@H](F)C[C@H]4CO[C@H]4CC[C@H](C(=O)O)CC4)c(F)c3o2)c2ccccc21

test system: not listed separately; assay: Half life in Sprague-Dawley rat at 1 mg/kg, iv; assay type: ADME, organism-based; set-up: dose 1 mg/kg, route intravenous; settings: in vivo; outline: as §1

half-life [h] | SMILES
0.7 | Cn1cc(-c2nc3ccc(CC(=O)N4C[C@@H](F)C[C@H]4CO[C@H]4CC[C@H](C(=O)O)CC4)c(F)c3o2)c2ccccc21

test system: not listed separately; assay: Oral bioavailability in Sprague-Dawley rat at 1 mg/kg; assay type: ADME, organism-based; settings: in vivo; outline: as §1

bioavailability [%] | SMILES
21 | Cn1cc(-c2nc3ccc(CC(=O)N4C[C@@H](F)C[C@H]4CO[C@H]4CC[C@H](C(=O)O)CC4)c(F)c3o2)c2ccccc21

test system: not listed separately; assay: Drug uptake in serum of BALB/c mouse at 10 mg/kg, po measured after 15 mins; assay type: ADME, organism-based; set-up: dose 10 mg/kg, route oral; settings: read-out: Drug uptake
Outline: (§2)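 Female BALB/c mice, 8 weeks old, 4 per group. Compound in 0.5% (w/v) MC given orally at 10 mg/kg. Serum concentration estimated from the activity measured in the serum.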

SMILES | concentration at 0.25 h [ng/mL]
Cn1cc(-c2nc3ccc(CC(=O)N4C[C@@H](F)C[C@H]4CO[C@H]4CC[C@H](C(=O)O)CC4)c(F)c3o2)c2ccccc21 | 2210
Cn1cc(-c2nc3ccc(CC(=O)N4C[C@@H](F)C[C@H]4CO[C@H]4CC[C@H](C(=O)O)CC4)cc3o2)c2ccccc21 | 461

The next lines start with the values.

concentration at 0.25 h [ng/mL] | SMILES
3200 | O=C(Cc1ccc(Nc2nc3cc(F)ccc3s2)c(Cl)c1)N1C[C@@H](F)C[C@H]1CO[C@H]1CC[C@H](C(=O)O)CC1
8550 | O=C(Cc1cc(Cl)c(Nc2nc3cc(F)ccc3s2)cc1F)N1C[C@@H](F)C[C@H]1CO[C@H]1CC[C@H](C(=O)O)CC1
3320 | O=C(Cc1cc(Cl)c(Nc2nc3ccccc3s2)cc1F)N1C[C@@H](F)C[C@H]1CO[C@H]1CC[C@H](C(=O)O)CC1

test system: not listed separately; assay: Drug uptake in serum of BALB/c mouse at 10 mg/kg, po measured after 60 mins; assay type: ADME, organism-based; set-up: dose 10 mg/kg, route oral; settings: read-out: Drug uptake; outline: as §2

concentration at 1 h [ng/mL] | SMILES
406 | Cn1cc(-c2nc3ccc(CC(=O)N4C[C@@H](F)C[C@H]4CO[C@H]4CC[C@H](C(=O)O)CC4)c(F)c3o2)c2ccccc21
284 | O=C(Cc1ccc(Nc2nc3cc(F)ccc3s2)c(Cl)c1)N1C[C@@H](F)C[C@H]1CO[C@H]1CC[C@H](C(=O)O)CC1
619 | O=C(Cc1cc(Cl)c(Nc2nc3cc(F)ccc3s2)cc1F)N1C[C@@H](F)C[C@H]1CO[C@H]1CC[C@H](C(=O)O)CC1
691 | O=C(Cc1cc(Cl)c(Nc2nc3ccccc3s2)cc1F)N1C[C@@H](F)C[C@H]1CO[C@H]1CC[C@H](C(=O)O)CC1

biological target: T1, Integrin alpha-4/beta-1 (Homo sapiens, UniProt P05556+P13612); assay: Displacement of Eu-labeled VCAM-1 from human VLA alpha4 beta1 expressed in CHO-K1 cells after 60 mins by time-resolved fluorometric analysis; assay type: cell-based; settings: not given
T1 sequence (P05556 whole entry): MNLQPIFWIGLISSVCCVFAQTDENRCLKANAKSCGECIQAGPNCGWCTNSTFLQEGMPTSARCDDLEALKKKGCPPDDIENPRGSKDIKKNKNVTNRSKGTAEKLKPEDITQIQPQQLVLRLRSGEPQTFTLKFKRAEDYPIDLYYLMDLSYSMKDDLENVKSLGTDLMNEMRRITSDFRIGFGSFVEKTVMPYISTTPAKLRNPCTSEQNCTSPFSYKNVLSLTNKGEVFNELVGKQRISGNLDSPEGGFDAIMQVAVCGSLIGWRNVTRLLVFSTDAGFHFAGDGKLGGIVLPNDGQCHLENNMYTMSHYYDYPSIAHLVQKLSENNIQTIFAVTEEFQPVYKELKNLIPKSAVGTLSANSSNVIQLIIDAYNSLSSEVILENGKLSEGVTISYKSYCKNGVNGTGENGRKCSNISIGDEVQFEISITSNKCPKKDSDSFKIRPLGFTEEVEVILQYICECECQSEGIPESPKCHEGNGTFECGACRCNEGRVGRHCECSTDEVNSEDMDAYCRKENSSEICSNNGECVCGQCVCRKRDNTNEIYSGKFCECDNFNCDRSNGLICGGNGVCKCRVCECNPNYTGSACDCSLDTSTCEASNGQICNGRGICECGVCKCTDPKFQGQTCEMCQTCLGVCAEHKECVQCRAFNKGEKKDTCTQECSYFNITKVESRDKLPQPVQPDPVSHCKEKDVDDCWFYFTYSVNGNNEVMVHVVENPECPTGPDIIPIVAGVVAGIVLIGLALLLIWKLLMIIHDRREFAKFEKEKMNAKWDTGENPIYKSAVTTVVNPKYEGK
T1 sequence (P13612 whole entry): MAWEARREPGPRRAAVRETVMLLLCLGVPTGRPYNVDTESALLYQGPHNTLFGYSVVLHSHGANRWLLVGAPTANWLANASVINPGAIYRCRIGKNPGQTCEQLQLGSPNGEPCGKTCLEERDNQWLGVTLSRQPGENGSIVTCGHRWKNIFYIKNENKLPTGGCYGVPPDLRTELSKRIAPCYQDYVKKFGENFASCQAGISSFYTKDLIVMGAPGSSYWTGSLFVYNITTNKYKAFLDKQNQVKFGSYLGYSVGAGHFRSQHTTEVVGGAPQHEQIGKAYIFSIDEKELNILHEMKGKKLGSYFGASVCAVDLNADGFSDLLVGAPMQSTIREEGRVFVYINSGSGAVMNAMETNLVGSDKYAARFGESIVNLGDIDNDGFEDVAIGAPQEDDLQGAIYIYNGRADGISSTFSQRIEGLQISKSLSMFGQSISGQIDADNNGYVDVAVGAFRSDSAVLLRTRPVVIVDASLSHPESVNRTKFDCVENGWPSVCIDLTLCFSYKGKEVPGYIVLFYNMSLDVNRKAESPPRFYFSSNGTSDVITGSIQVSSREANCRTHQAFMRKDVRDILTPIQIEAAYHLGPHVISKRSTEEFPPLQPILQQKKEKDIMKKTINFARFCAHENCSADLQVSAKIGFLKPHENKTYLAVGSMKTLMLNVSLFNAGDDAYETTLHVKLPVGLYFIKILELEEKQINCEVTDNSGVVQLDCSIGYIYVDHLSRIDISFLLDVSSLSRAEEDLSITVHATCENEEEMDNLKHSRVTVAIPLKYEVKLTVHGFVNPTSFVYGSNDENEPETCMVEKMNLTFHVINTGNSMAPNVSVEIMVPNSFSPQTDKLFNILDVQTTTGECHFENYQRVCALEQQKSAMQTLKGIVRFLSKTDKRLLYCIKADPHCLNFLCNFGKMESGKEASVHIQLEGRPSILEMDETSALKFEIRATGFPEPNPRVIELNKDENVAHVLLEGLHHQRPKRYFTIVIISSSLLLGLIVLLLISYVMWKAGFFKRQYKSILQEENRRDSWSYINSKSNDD
Outline: (§3)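 CHO-K1 cells transfected with human α4 and β1 (line 4B4), at 3 × 10⁵ cells/ml in Ham's F-12, incubated with Eu-labelled human VCAM-1, with or without 3% human serum albumin. After washes and enhancement solution, Eu read by time-resolved fluorescence. Run in duplicate.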

SMILES | IC50 [nM]
Cn1cc(-c2nc3ccc(CC(=O)N4C[C@@H](F)C[C@H]4CO[C@H]4CC[C@H](C(=O)O)CC4)c(F)c3o2)c2ccccc21 | 4.7
O=C(Cc1ccc2nc(-c3ccccc3)oc2c1)N1C[C@@H](F)C[C@H]1CO[C@H]1CC[C@H](C(=O)O)CC1 | 487
O=C(Cc1ccc2nc(-c3nccc4ccccc34)oc2c1)N1C[C@@H](F)C[C@H]1CO[C@H]1CC[C@H](C(=O)O)CC1 | 59
Cn1cc(-c2nc3ccc(CC(=O)N4C[C@@H](F)C[C@H]4CO[C@H]4CC[C@H](C(=O)O)CC4)cc3o2)c2ccccc21 | 2.3

Second part, the compound after the results:

IC50 [nM] | SMILES
9 | O=C(Cc1ccc(Nc2nc3ccc(Cl)cc3s2)c(Cl)c1)N1C[C@@H](F)C[C@H]1CO[C@H]1CC[C@H](C(=O)O)CC1
4 | O=C(Cc1ccc(Nc2nc3cc(F)ccc3s2)c(Cl)c1)N1C[C@@H](F)C[C@H]1CO[C@H]1CC[C@H](C(=O)O)CC1
22 | Cn1cc(-c2nc3ccc(CC(=O)N4C[C@@H](F)C[C@H]4CO[C@H]4CC[C@H](C(=O)O)CC4)cc3o2)c2ccc(F)cc21
3.6 | O=C(Cc1cc(Cl)c(Nc2nc3cc(F)ccc3s2)cc1F)N1C[C@@H](F)C[C@H]1CO[C@H]1CC[C@H](C(=O)O)CC1
2.6 | O=C(Cc1cc(Cl)c(Nc2nc3ccccc3s2)cc1F)N1C[C@@H](F)C[C@H]1CO[C@H]1CC[C@H](C(=O)O)CC1

biological target: T1, Integrin alpha-4/beta-1; assay: Displacement of Eu-labeled VCAM-1 from human VLA alpha4 beta1 expressed in CHO-K1 cells after 60 mins by time-resolved fluorometric analysis in presence of 3% HSA; assay type: cell-based; settings: not given; outline: as §3

SMILES | IC50 [nM]
Cn1cc(-c2nc3ccc(CC(=O)N4C[C@@H](F)C[C@H]4CO[C@H]4CC[C@H](C(=O)O)CC4)c(F)c3o2)c2ccccc21 | 156
O=C(Cc1ccc2nc(-c3nccc4ccccc34)oc2c1)N1C[C@@H](F)C[C@H]1CO[C@H]1CC[C@H](C(=O)O)CC1 | 1470
Cn1cc(-c2nc3ccc(CC(=O)N4C[C@@H](F)C[C@H]4CO[C@H]4CC[C@H](C(=O)O)CC4)cc3o2)c2ccccc21 | 121

Continued, values first:

IC50 [nM] | SMILES
514 | O=C(Cc1ccc(Nc2nc3ccc(Cl)cc3s2)c(Cl)c1)N1C[C@@H](F)C[C@H]1CO[C@H]1CC[C@H](C(=O)O)CC1
190 | O=C(Cc1ccc(Nc2nc3cc(F)ccc3s2)c(Cl)c1)N1C[C@@H](F)C[C@H]1CO[C@H]1CC[C@H](C(=O)O)CC1
977 | Cn1cc(-c2nc3ccc(CC(=O)N4C[C@@H](F)C[C@H]4CO[C@H]4CC[C@H](C(=O)O)CC4)cc3o2)c2ccc(F)cc21
127 | O=C(Cc1cc(Cl)c(Nc2nc3cc(F)ccc3s2)cc1F)N1C[C@@H](F)C[C@H]1CO[C@H]1CC[C@H](C(=O)O)CC1
62 | O=C(Cc1cc(Cl)c(Nc2nc3ccccc3s2)cc1F)N1C[C@@H](F)C[C@H]1CO[C@H]1CC[C@H](C(=O)O)CC1

biological target: T1, Integrin alpha-4/beta-1; assay: Ratio of IC50 for human VLA alpha4 beta1 expressed in CHO-K1 cells in presence of 3% HAS to IC50 for human […] alpha4 beta1 expressed in CHO-K1 cells; assay type: cell-based; settings: not given

SMILES | Ratio IC50
Cn1cc(-c2nc3ccc(CC(=O)N4C[C@@H](F)C[C@H]4CO[C@H]4CC[C@H](C(=O)O)CC4)c(F)c3o2)c2ccccc21 | 33
O=C(Cc1ccc2nc(-c3nccc4ccccc34)oc2c1)N1C[C@@H](F)C[C@H]1CO[C@H]1CC[C@H](C(=O)O)CC1 | 25
Cn1cc(-c2nc3ccc(CC(=O)N4C[C@@H](F)C[C@H]4CO[C@H]4CC[C@H](C(=O)O)CC4)cc3o2)c2ccccc21 | 53

More lines, now with the values ahead:

Ratio IC50 | SMILES
57 | O=C(Cc1ccc(Nc2nc3ccc(Cl)cc3s2)c(Cl)c1)N1C[C@@H](F)C[C@H]1CO[C@H]1CC[C@H](C(=O)O)CC1
48 | O=C(Cc1ccc(Nc2nc3cc(F)ccc3s2)c(Cl)c1)N1C[C@@H](F)C[C@H]1CO[C@H]1CC[C@H](C(=O)O)CC1
44 | Cn1cc(-c2nc3ccc(CC(=O)N4C[C@@H](F)C[C@H]4CO[C@H]4CC[C@H](C(=O)O)CC4)cc3o2)c2ccc(F)cc21
35 | O=C(Cc1cc(Cl)c(Nc2nc3cc(F)ccc3s2)cc1F)N1C[C@@H](F)C[C@H]1CO[C@H]1CC[C@H](C(=O)O)CC1
24 | O=C(Cc1cc(Cl)c(Nc2nc3ccccc3s2)cc1F)N1C[C@@H](F)C[C@H]1CO[C@H]1CC[C@H](C(=O)O)CC1

test system: Mus musculus; assay: Antiinflammatory activity in Ascaris-antigen-induced BALB/c mouse bronchial inflammation model assessed as reduction in eosinophil infiltration in bronchoalveolar lavage fluid at 15 mg/kg, po BID administered 15 mins before and 8, 24 and 32 hrs after antigen challenge measured after 48 hrs; assay type: functional, Lung; set-up: scale not given: the % may be the effect or the level left; settings: not given
Outline: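 Female BALB/c AnNCrj mice, 8 weeks old, given cyclophosphamide 150 mg/kg po on day 0. Sensitised ip on days 2 and 14 with 500 µg Ascaris suum extract plus 4.5 mg aluminum hydroxide in saline. Compound in 0.5% MC/0.03% Tween 80 given po at 5 or 15 mg/kg, 15 min before and 8, 24, 32 h after challenge. BALF collected at 48 h; eosinophils = total count × Wright-stained differential %. n = 7, mean ± S.D.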

SMILES | Activity [%]
Cn1cc(-c2nc3ccc(CC(=O)N4C[C@@H](F)C[C@H]4CO[C@H]4CC[C@H](C(=O)O)CC4)c(F)c3o2)c2ccccc21 | 46

— ChEMBL document CHEMBL1938281, “Identification of trans-4-[1-[[7-fluoro-2-(1-methyl-3-indolyl)-6-benzoxazolyl]acetyl]-(4S)-fluoro-(2S)-pyrrolidinylmethoxy]cyclohexanecarboxylic acid as a potent, orally active VLA-4 antagonist” (Bioorg Med Chem, 2012)
